Assay results as given in ChEMBL document CHEMBL5230177, “Inactivation of myostatin by photooxygenation using functionalized d-peptides” (RSC Med Chem, 2023).
Calls of active or inactive are those of the source. The calls are words filed in the database; no cut-off is given here.

Tests used:
[1] = target: Growth/differentiation factor 8 (Homo sapiens) (UniProt O14793); experiment: Photo-oxygenation of human recombinant Myostatin expressed in Escherichia coli cells assessed as oxygen adduct formation in myostatin peak fragment 79-90 at 3 uM measured after photoirradiation for 30 mins using LED by MALDI-TOF-MS analysis
Outline: (§1)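 Myostatin stock (8 μM in 1 mM HCl) diluted to 1 μM in 10 mM phosphate, pH 7.4. Functionalized peptide (final 3 μM) or methylene blue (final 1 μM) added. Irradiated 30 min with 730 nm LED (14 mW) at room temperature. Then 50 mM DTT reduction (37 °C, 0.5 h), Lys-C digestion (1/20 w/w, 37 °C, 2.5 h), ZipTip desalting, MALDI-TOF MS of fragments.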

[2] = target: Growth/differentiation factor 8 (Homo sapiens) (UniProt O14793); experiment: Photo-oxygenation of human recombinant Myostatin expressed in Escherichia coli cells assessed as oxygen adduct formation in myostatin peak fragment 55-78 at 3 uM measured after photoirradiation for 30 mins using LED by MALDI-TOF-MS analysis; outline: as §1
[3] = target: Growth/differentiation factor 8 (Homo sapiens) (UniProt O14793); experiment: Photo-oxygenation of human recombinant Myostatin expressed in Escherichia coli cells assessed as oxygen adduct formation in myostatin peak fragment 40-54 at 3 uM measured after photoirradiation for 30 mins using LED by MALDI-TOF-MS analysis; outline: as §1
[4] = target: Amyloid-beta precursor protein (Homo sapiens) (UniProt P05067); experiment: Photo-oxygenation of human Amyloid beta (1 to 42) assessed as oxygen adduct formation at 3 uM measured after photoirradiation for 30 mins using LED by MALDI-TOF-MS analysis
Chain of Amyloid-beta precursor protein (Homo sapiens) (P05067 whole entry): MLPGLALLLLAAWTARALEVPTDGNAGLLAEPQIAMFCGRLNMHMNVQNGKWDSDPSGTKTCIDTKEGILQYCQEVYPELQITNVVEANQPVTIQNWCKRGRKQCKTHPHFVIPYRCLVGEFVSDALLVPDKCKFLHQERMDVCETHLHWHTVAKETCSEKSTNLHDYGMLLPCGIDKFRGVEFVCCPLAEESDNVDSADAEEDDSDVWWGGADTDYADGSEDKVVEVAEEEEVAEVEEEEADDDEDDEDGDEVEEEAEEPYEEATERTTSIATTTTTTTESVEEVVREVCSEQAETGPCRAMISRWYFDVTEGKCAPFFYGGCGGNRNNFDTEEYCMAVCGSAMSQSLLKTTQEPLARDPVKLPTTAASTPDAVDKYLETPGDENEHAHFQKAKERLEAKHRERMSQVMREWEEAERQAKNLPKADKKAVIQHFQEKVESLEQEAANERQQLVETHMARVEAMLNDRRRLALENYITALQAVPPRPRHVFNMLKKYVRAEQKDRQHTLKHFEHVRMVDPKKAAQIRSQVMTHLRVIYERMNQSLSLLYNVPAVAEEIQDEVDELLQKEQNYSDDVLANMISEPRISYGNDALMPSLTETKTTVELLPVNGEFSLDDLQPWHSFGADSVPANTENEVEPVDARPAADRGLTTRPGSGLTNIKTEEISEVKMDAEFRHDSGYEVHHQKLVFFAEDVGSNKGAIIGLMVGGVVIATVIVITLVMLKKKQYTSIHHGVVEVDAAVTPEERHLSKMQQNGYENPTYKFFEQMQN
Outline: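 Aβ1-42 formed in situ from isopeptide stock (250 μM in 0.1% TFA, ultracentrifuged), diluted to 20 μM in 10 mM phosphate, pH 7.4. Functionalized peptide (final 3 μM) or methylene blue (final 1 μM) added. Irradiated with 730 nm LED (14 mW, 3–5 cm) at room temperature. Reduced with 50 mM DTT (37 °C, 0.5 h), Lys-C digested (1/20 w/w, 37 °C, 2.5 h), desalted, analysed by MALDI-TOF MS.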

[5] = target: Growth/differentiation factor 8 (Homo sapiens) (UniProt O14793); experiment: Photo-oxygenation mediated inactivation of human recombinant Myostatin expressed in Escherichia coli cells assessed as residual activity at 3 nM photoirradiated for 30 mins using LED followed by incubation with luciferase reporter transfected HEK293 cells for 4 hrs by luciferase reporter gene assay; conditions: time 4.5 hrs
Outline: (§2)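 Myostatin (1 μM in 10 mM phosphate, pH 7.4, with or without peptide) diluted in serum-free DMEM to 0.6 nM, irradiated at 730 nm for 30 min, then added to HEK293 cells. Cells were transfected 24 h with SBE-luc2P reporter plus TK-Renilla control, then held 8 h in serum/phenol red-free DMEM. Exposure 4 h, PBS wash, dual-luciferase read-out. Triplicate, mean ± s.d. (n = 3), Tukey's test.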

[6] = target: Growth/differentiation factor 8 (Homo sapiens) (UniProt O14793); experiment: Inactivation of human recombinant Myostatin expressed in Escherichia coli cells at 3 nM incubated with luciferase reporter transfected HEK293 cells for 4 hrs by luciferase reporter gene assay
[7] = target: T1, Growth/differentiation factor 8 (Homo sapiens, UniProt O14793); experiment: Photo-oxygenation mediated inactivation of human recombinant Myostatin expressed in Escherichia coli cells photoirradiated for 30 mins using LED followed by incubation with luciferase reporter transfected HEK293 cells for 4 hrs by luciferase reporter gene assay; outline: as §2
T1 sequence (O14793 whole entry): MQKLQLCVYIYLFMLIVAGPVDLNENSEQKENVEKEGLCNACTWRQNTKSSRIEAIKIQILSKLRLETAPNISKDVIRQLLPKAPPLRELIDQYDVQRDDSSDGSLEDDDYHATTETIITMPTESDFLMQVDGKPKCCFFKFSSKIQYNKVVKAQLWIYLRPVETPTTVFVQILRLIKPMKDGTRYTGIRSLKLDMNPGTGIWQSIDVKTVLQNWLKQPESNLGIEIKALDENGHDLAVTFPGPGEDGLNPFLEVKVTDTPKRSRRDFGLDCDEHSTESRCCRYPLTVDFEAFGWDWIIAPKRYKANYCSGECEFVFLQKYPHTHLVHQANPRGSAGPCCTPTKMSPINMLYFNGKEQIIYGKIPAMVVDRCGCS

[8] = test system: HEK293; experiment: Phototoxicity against human HEK293 cells assessed as reduction in cell viability at 3 uM photoirradiated for 30 mins using LED followed by incubation with compound for 24 hrs by WST-1 assay; type: toxicity, cell-based; conditions: hek293, 24.5 h, time 1470 min
Outline: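 HEK293 cells grown in DMEM with 10% FBS and non-essential amino acids at 37 °C, 5% CO2, seeded 2.0×10^4 cells/well. After 48 h, medium switched to serum- and phenol red-free DMEM containing 3 μM peptide or methylene blue. Cells irradiated with LED (λmax 730 nm, 30 min), then incubated 24 h. Viability read by WST-1; Student's t-test.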

[9] = test system: trypsin (Sus scrofa); experiment: Stability of the compound assessed as trypsin (porcine pancreas)-mediated drug degradation at 100 uM measured after 3 hrs by MALDI-TOF-MS analysis
[10] = test system: chymotrypsin (Bos taurus); experiment: Stability of the compound assessed as chymotrypsin (bovine pancreas)-mediated drug degradation at 100 uM measured after 3 hrs by MALDI-TOF-MS analysis

Activity [1]: Active | Activity [2]: Active | Activity [3]: inactive | Activity [4]: inactive | Activity [5]: 41% | inhibition [6]: inactive | IC50 [7]: 0.89 nM | Stability [9]: Stable | Stability [10]: Stable
Structure (SMILES): CC[C@@H](C)[C@@H](NC(=O)[C@@H](CCCNC(=N)N)NC(=O)[C@@H](CCc1ccccc1)NC(=O)[C@H](NC(=O)[C@@H](CCCCN)NC(=O)[C@H](NC(=O)[C@@H](CCCNC(=N)N)NC(=O)[C@H](NC(=O)[C@@H](Cc1ccc2ccccc2c1)NC(=O)[C@@H](CCCNC(=N)N)NC(=O)[C@@H](CCCCN)NC(=O)[C@H](NC(=O)[C@@H](CCCNC(=N)N)NC(=O)[C@@H](CC(C)C)NC(=O)CCc1cn(CCN2CCCc3cc(/C=C/C4=C(Br)C(/C=C/c5cc6c7c(c5)CCCN7CCC6)=[O+][B-](F)(C(F)(F)F)O4)ccc32)nn1)C1CCCCC1)[C@H](C)CC)C1CCCCC1)[C@H](C)CC)C(=O)N[C@H](Cc1ccc(O)cc1)C(=O)N[C@H](CCc1ccccc1)C(N)=O (stereo not given in full)
Activity [8]: Non-Toxic
